# Bioassay records: PubChem, several laboratories
# Sampled rows, rich in hits. Any-hit rate of the full collection: about 5.7%.
# SKKanGAS inh: S. pyogenes SKKanGAS growth inhibitors in kanamycin, primary screen, streptokinase expression inhibitor project, SKKanGAS strain, BacTiter-Glo luminescence | 1.3% of 300,000 active | 6 h | AID 1662, 2009 | inhibition, % at 7.5 µM;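 active = mean replicate score, as percent of positive control median, at least 50; inconclusive = mean below 50 but one replicate at or above 50; inactive = mean and every replicate below 50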;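 note: strain carries kanamycin resistance gene driven by streptokinase promoter and grows in 40 µg/ml kanamycin; loss of luminescence reflects streptokinase promoter inhibition or plain growth inhibition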
# T cruzi repl: inhibitors of intracellular T. cruzi growth, primary screen, luminescence, NIH3T3 host cells | T. cruzi beta-gal in NIH3T3, 90 h | inhibition, % (test concentration not listed) | AID 1885, 2009 | 1.4% of 300,000 active;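 active = mean inhibition across valid replicates above about 55%, limit read from the data; inconclusive = mean below that limit but half or more replicates reach it; inactive = mean below it, under half of replicates reach it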;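 note: signal also drops with host cell toxicity which is not excluded here; higher percent means less beta-gal luminescence so fewer parasites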
#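 Read-out: Parasite load inhibition, % | Test system: Mouse NIH/3T3 fibroblasts infected with β-gal-expressing T. cruzi Tulahuen C4 | Amount: 5,000 cells/well | Medium: DMEM, 2% fetal bovine serum | Signal: GalScreen β-gal luminescence, detergent lysis, 60 min | Timing: 3 h attach, ≥90 h co-culture | Also added: Tulahuen C4 trypomastigotes, 5000/well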
# CSC inhib: cancer stem cell viability inhibitors, primary screen, luminescence; cancer stem cell-like cells viability; AID 2717, 2010; 1.1% of 300,000 active; inhibition, % at 7.5 µM; in the data active = inhibition above about 75%; inconclusive = no clear call, values can overlap the other calls; tested in HMLE shEcad cells
# Beta apoptosis: inhibitors of cytokine-induced beta cell apoptosis, primary screen, luminescence. INS-1E cytokine-induced death, ATP luminescence, 48 h; percent of positive-control rescue, neutral wells zero. protection from apoptosis, % (concentration not given with the values). 0.8% of 300,000 active. AID 435005, 2010;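 active = Every replicate reaches about 75%, or at least half do and their mean reaches it too, limit read from the data; inconclusive = At least half of replicates reach the limit but their mean does not; inactive = Under half of replicates reach the limit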;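 note: higher means more ATP so stronger rescue from cytokine killing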
# Mdm2-MdmX inh: inhibitors of human Mdm2-MdmX association, primary screen, cell-based, luminescence, split luciferase, SaOS-2, uHTS. 3% of 330,000 active. SaOS-2 split-luciferase Mdm2/MdmX complementation. Protein Mdm4 (Homo sapiens) + E3 ubiquitin-protein ligase Mdm2 (Homo sapiens), …. inhibition, % at 8 µM. AID 485346, 2010;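 active = inhibition of at least 50% at 8 µM in the primary screen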
# Target sequence (O15151 whole entry, looked up): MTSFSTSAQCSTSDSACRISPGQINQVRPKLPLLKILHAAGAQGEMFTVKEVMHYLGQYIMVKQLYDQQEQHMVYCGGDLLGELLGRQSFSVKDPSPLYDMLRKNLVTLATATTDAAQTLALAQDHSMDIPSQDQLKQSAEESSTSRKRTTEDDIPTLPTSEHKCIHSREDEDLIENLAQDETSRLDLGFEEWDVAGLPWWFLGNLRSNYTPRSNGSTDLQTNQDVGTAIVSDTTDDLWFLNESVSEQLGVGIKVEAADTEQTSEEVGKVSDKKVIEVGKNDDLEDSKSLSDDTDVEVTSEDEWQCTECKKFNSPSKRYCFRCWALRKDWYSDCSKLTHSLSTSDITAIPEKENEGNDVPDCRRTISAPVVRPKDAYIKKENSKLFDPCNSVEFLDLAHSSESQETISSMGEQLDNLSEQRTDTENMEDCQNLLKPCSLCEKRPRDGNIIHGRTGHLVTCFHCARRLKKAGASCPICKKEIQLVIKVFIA
# Target sequence (Q00987 whole entry, looked up): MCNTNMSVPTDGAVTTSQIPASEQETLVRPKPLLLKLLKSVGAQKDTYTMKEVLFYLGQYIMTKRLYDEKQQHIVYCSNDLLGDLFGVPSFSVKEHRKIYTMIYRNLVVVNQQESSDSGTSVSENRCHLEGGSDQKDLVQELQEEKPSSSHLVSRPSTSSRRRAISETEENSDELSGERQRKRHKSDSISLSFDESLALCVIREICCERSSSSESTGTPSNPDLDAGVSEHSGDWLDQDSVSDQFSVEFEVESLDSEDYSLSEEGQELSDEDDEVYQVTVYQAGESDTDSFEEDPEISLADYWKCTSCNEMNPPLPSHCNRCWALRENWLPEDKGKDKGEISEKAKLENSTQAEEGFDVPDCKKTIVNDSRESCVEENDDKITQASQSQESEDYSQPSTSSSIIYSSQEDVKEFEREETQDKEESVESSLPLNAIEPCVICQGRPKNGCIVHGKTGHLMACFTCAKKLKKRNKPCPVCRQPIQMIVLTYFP
# Calb FLC: C. albicans growth inhibition with fluconazole, primary screen, CaCi-2 strain, Alamar Blue fluorescence; growth inhibition, % (test concentration not listed); C. albicans CaCi-2 (fluconazole-resistant clinical isolate) + fluconazole, 48 h; 0.57% of 300,000 active;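 active = growth inhibition above about 58% in most replicates, limit read from the data, passing the limit was not always enough; inconclusive = exactly half the replicates above a set limit; inactive = most replicates below a set limit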;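 note: all wells also contain fluconazole at 8 µg/ml as a sub-toxic cotreatment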
# Numbers stand for hits; i = inactive; ? = inconclusive; nt = not tested or not shown.
SMILES,SKKanGAS inh,T cruzi repl,CSC inhib,Beta apoptosis,Mdm2-MdmX inh,Calb FLC
CCOC(=O)C(=NCCCN1CCOCC1)NNc1cccc(C(F)(F)F)c1,i,i,86,i,i,129
CCOc1ccc2nc(N3C(=O)C(O)=C(C(=O)c4ccco4)C3c3ccco3)sc2c1 (configuration not stated),nt,nt,i,i,i,nt
O=C(NCc1ccc2c(c1)OCO2)c1ccc2c(c1)S(=O)(=O)c1ccccc1C2=O,i,i,i,i,i,i
C=CCNC(=O)c1ccc(-c2nc(-c3ccc(Cl)cc3Cl)cs2)cc1,i,i,i,i,i,i
CCOC(=O)c1cnc2ccc(C)cc2c1Sc1ccccc1C(=O)OC,i,61,i,i,i,i
CCCC[n+]1ccn(C2=C([O-])c3ccccc3C(=O)/C2=N\S(=O)(=O)c2ccc(Br)cc2)c1,i,i,i,90,i,i
CCn1c2ccccc2c2cc(NC(=O)c3cccc([N+](=O)[O-])c3)ccc21,i,i,88,i,i,i
Cc1ccccc1Nc1nc(-c2cccnc2)nc2ccccc12,i,59,i,i,i,i
C=CCNC(=S)NNc1nc2c(c(=O)[nH]1)C1(CCCC1)Cc1ccccc1-2,i,i,i,i,i,?
CC(=O)OCC1=C(C(=O)O)N2C(=O)C(NC(=O)CCn3nc(C(F)(F)F)c(Br)c3C3CC3)C2SC1 (configuration not stated),110,i,i,i,i,i
Cn1cccc1-c1cc(C(=O)N2CCc3c([nH]c4ccccc34)C2c2ccccn2)[nH]n1 (configuration not stated),i,i,i,i,i,98
COc1ccc(/C=N/OCC(=O)Nc2nc3ccccc3s2)cc1,i,i,nt,i,i,108
N#Cc1sc(=O)[nH]c1Cl,i,i,i,i,i,i
CN(CC(=O)Nc1cccc(F)c1)C(=O)c1ccccc1OCC(=O)Nc1cccc(C(F)(F)F)c1,i,61,i,i,i,i
Clc1ccc(/C=N/NC(=Nc2ccccc2)c2ccccn2)c(Cl)c1,52,i,i,i,i,?
CCCC(C)C(=O)Nc1ncc(S(=O)(=O)c2ccc([N+](=O)[O-])cc2)s1 (configuration not stated),i,63.2,i,nt,i,i
CCCOc1cccc(-c2cc(C(=O)N/N=C/c3ccccn3)c3ccccc3n2)c1,92,i,i,i,i,i
O=C(O)c1cccc(CSc2n[nH]c(-c3ccc(Cl)cc3Cl)n2)c1,i,i,i,i,i,i
CCCC(=O)NC(c1cccs1)c1cc([N+](=O)[O-])c2cccnc2c1O (configuration not stated),86,i,106,i,nt,i
CS(=O)(=O)NN1C(=O)c2ccccc2NC1c1cccc2cccnc12 (configuration not stated),i,i,i,i,i,80.3
COc1ccc(-c2n[nH]c(C)c2-c2cnn(-c3ccccc3)c2)c(O)c1C,i,i,i,i,i,i
CCC(C)n1ncn(-c2ccc(N3CCN(c4ccc(OCC5COC(Cn6cncn6)(c6ccc(Cl)cc6Cl)O5)cc4)CC3)cc2)c1=O (configuration not stated),i,55,i,i,i,nt
O=C1CC(c2ccccc2Oc2cccc(Cl)c2)C(n2cncn2)C(=O)C1C1NCCc2ccccc21 (configuration not stated),i,i,i,i,i,i
Cc1nn(-c2ccccc2)c(Cl)c1/C=N/NC(=O)c1ccc(NS(=O)(=O)c2cccs2)cc1,72,i,i,i,i,i
CC(C)N(C(=O)CSc1nc2ccccc2n1-c1ccccc1)C(C)C,i,i,78,i,i,i
SMILES,SKKanGAS inh,T cruzi repl,CSC inhib,Beta apoptosis,Mdm2-MdmX inh,Calb FLC
Cc1cc(C)c(C(=O)OCC(=O)Nc2cccc(S(=O)(=O)N3CCCCC3)c2)c(C)c1,i,i,i,i,i,i
N=c1ccn(Cc2ccc(Cl)cc2Cl)cc1,i,i,i,103,i,i
CN(c1cccc(NC(=O)c2cccc([N+](=O)[O-])c2)c1)S(C)(=O)=O,i,i,i,i,i,i
C/C(Cn1cnc([N+](=O)[O-])n1)=N\NC(=O)c1ccc(O)cc1O,i,55,i,nt,i,i
CCc1ccccc1NC(=O)C1CCN(C(=O)N2CCOc3ccccc32)CC1,i,i,i,i,i,i
Cc1ccc(OCCNC(=O)c2cccc(S(=O)(=O)N3CCN(C)CC3)c2)cc1,nt,nt,nt,i,i,nt
O=C(NC1CCN(Cc2ccccc2)CC1)C1CCN(S(=O)(=O)c2ccccc2)CC1,i,57,i,i,i,i
Cc1ccccc1OCCn1c(C)nc2ccccc21,i,i,i,77.7,i,i
CC(=O)c1cccc(NC(=O)CSc2nc(=O)n(CCN3CCOCC3)c3c2CCC3)c1,i,i,i,i,i,i
N#C/C(=N\Nc1ccc(S(=O)(=O)N2CCCCCC2)cc1)C(N)=S,114,i,i,nt,i,i
Cc1cccc(CNc2ccc(S(=O)(=O)N3CCCCC3)cc2)c1,nt,nt,nt,101,i,nt
COCCNC(=O)Cn1c(=O)oc2cc(S(=O)(=O)N3CC(C)CC(C)C3)ccc21 (configuration not stated),i,i,i,i,i,i
COc1cccc(/C=C(/C(=O)OCC(=O)NC2CCCC(C)C2C)c2ccccc2)c1 (configuration not stated),65,i,i,i,nt,i
Cc1ccc(NC(=O)C2CC(=O)N(Cc3ccco3)C2)cc1 (configuration not stated),i,i,i,i,i,i
Cc1ccc(CNC(=O)c2ccc(N3CCC4(CC3)CC(c3cccc(Br)c3)=NO4)c(NC(=O)c3ccc(Cl)c([N+](=O)[O-])c3)c2)cc1,nt,nt,nt,i,i,nt
Cc1ccc(S(=O)(=O)NCCNS(=O)(=O)c2ccc(C)cc2)cc1,i,i,i,i,i,i
COc1ccc(C(=O)Nc2cc3c(cc2OC)CCCC3)cc1Br,i,i,i,i,i,i
COc1cc(OC)c(C(=O)/C=C/c2ccccc2)c(O)c1O,i,i,i,nt,i,i
OCC1(Cc2ccc(Cl)cc2)CCN(Cc2ccc(Oc3ncccn3)cc2)CC1,i,59,i,i,i,i
Cc1cc(C)c2nc(N3C(=O)C(O)=C(C(=O)c4ccco4)C3c3ccco3)sc2c1 (configuration not stated),78,i,i,i,i,i
CC(=O)N1CCSc2ccc(S(=O)(=O)NCCc3ccc(Cl)cc3)cc21,i,i,i,i,i,i
N#Cc1ccc(CSc2nnc(-c3ccncc3)n2CCc2ccccc2)cc1,i,65,i,nt,i,i
Cc1nn(Cc2ccc(C(=O)Nc3nc4c(C)cccc4s3)o2)c(C)c1Br,58,i,i,i,i,i
CC(C)(C)C1c2[nH]c3ccccc3c2CCN1CCCn1cccn1 (configuration not stated),i,i,i,i,i,i
COc1ccc(-n2c(-c3cccc(C)c3[N+](=O)[O-])n[nH]c2=S)cc1,i,i,i,i,i,74
